Test results: PubChem BioAssay AID617 (SRMLSC, 2007)

tested on: E. coli BW25113 ΔtolC growth inhibition, OD615; test: E. coli ΔtolC antibacterial growth inhibition – strain BW25113 ΔtolC::kan, dose response (AID 617)
Summary of the method: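 System – E. coli BW25113 ΔtolC::kan bacteria · Input – inoculum from 1:1000-diluted 1.5 h subculture · Buffer or medium – LB plus kanamycin · Compound – serial dilution series of compound · Timing – bacterial growth with compound for 20 h, 37 °C · Measured by – OD615 · Read-out basis – growth-inhibition IC50 from four-parameter logistic curve, bounds set to 0% and 100% · Benchmarks – chloramphenicol 30 µM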

Row | SMILES | IC50
1 | Cc1nc(N2CCN(Cc3ccccc3)CC2)nc2c1C(=O)CC(c1ccco1)C2 (stereo not given) | 10.6 µM
2 | C=CCSc1n[nH]c(-c2ccc(OCCCC)cc2)n1 | 93.1 µM
3 | O=S(=O)(Nc1ncnc2sc3c(c12)CCC3)c1ccc(Cl)s1 | 5.93 µM
4 | O=C(c1cc2nc(-c3ccco3)cc(C(F)(F)F)n2n1)N1CCN(c2ccccc2)CC1 | 10.3 µM
5 | CC(C)Cc1cc(C(=O)Nc2cc(Br)ccc2O)no1 | 5.72 µM
6 | CCOC(=O)c1cc2c(ccn2C)n1Cc1ccccc1C | 27.3 µM
7 | O=C(COC(=O)c1ccc(Oc2ccccc2)cc1)Nc1nnc(-c2ccccc2)o1 | 0.96 µM
8 | CCCCOc1[nH]c2nc(-c3ccco3)n(Cc3ccco3)c(=N)c2c1C#N | 12 µM
9 | Cc1ccc(C)c(N2CCN(C(=O)c3cc4sccc4n3C)CC2)c1 | 15.1 µM
10 | O=C(Nc1ccc(Cl)cc1)NC1CCCC1Cc1ccco1 (stereo not given) | 3.63 µM
11 | O=C(CSc1nc2nc(-c3cccs3)cc(C(F)(F)F)c2c(=O)[nH]1)NCc1ccco1 | 5.53 µM
12 | CCc1cc2c3c(c(=O)oc2cc1O)CCCC3 | 33 µM
13 | CCOc1ccc(N(CC(=O)Nc2cccc(OC)c2)S(=O)(=O)c2c(C)noc2C)cc1 | 22.8 µM
14 | Nc1nncn1C(=O)CCCN1C(=O)c2ccccc2C1=O | 12.7 µM
15 | Cc1cccn2c(=O)c3cc(C(=O)NCc4ccco4)c(=N)n(CCc4ccccc4)c3nc12 | 43.1 µM
16 | c1coc(CNc2nc(N3CCCCC3)nc3ccccc23)c1 | 16.9 µM
17 | OC1(c2cccc(C(F)(F)F)c2)CCN(c2ncnc3c2[nH]c2ccc(F)cc23)CC1 | 1.58 µM
18 | CCCCN(CCCNC(=O)CN1C(=O)COc2ccccc21)c1ccccc1 | 38.9 µM
19 | CC(C)OCCCNc1ncnc2c1[nH]c1ccc(F)cc12 | 7.21 µM
20 | CC(C)C(c1nnnn1C1CCCC1)N1c2ccccc2CC1C (stereo not given) | 20.8 µM
21 | CCOC(=O)c1c(NC(=O)CN(CC)CC)sc2c1CCC2 | 13.8 µM
22 | O=C(Nc1sc2c(c1C(=O)O)CCC2)c1cccs1 | 13.8 µM
23 | Cc1ccc(C2C(S(C)(=O)=O)=C(O)C(=O)N2c2ccccc2)cc1 (stereo not given) (tested in a mixture with another compound) | 4.81 µM
24 | Cn1c(=O)c2c(SCc3cccnc3)nc(CC(C)(C)C)nc2n(C)c1=O | 8.18 µM
25 | Cn1c(-c2ccccc2)cc2c3no[n+]([O-])c3ccc21 | 5.09 µM
26 | Cc1onc(-c2ccccc2)c1C(=O)Nc1nnc(COc2ccc(Cl)cc2)s1 | 2.99 µM
27 | CCOC(=O)Nc1ccc2c(c1)N(C(=O)N1CCN(C)CC1)c1ccccc1S2 | 36.9 µM
28 | CN1CCN(c2c(F)cc3c(=O)c(C(=O)O)cn4c3c2SCC4)CC1 | 0.91 µM

Row | SMILES | IC50
29 | O=C(Cn1c2c(c(-c3ccccc3)cc1=O)CCCC2)N1CCCCCC1 | 6.09 µM
30 | COc1ccc(CN(C(=O)CN2C(=O)C(C)Oc3ccccc32)C2CCCC2)c(OC)c1 (stereo not given) | 28.1 µM
31 | Cc1ccc(S(=O)(=O)Cn2nnnc2CN2CCCC3(CCCCC3)C2)cc1 | 11.3 µM
32 | Cc1cc(/C=C(/C#N)c2cccc(F)c2)c(C)n1-c1cccnc1 | 10.9 µM
33 | CCn1nc(-c2ccccc2)nc2c(=O)n(C)c(=O)nc1-2 | 2.8 µM
34 | C/C(CCc1oc2ccccc2c1-c1ccc(C)o1)=N/O | 14.2 µM
35 | Cc1cc(=O)[nH]c(-n2nc(C)cc2C)n1 | 6.56 µM
36 | Cc1ccc(C2(c3ccc(C)cc3)NC(=O)N(Cc3c(C)noc3C)C2=O)cc1 | 6.45 µM
37 | CCCCNc1cc(C)nc(NCc2ccccc2)n1 | 7.8 µM
38 | O=C(NC1CCCCCCC1)c1ccccc1O | 9.01 µM
39 | Cc1nn(-c2ccccc2)c(Cl)c1C1C(C#N)=C(N)Oc2c1c(=O)oc1ccccc21 (stereo not given) | 12 µM
40 | CN(Cc1ccccc1)Cc1nc2c(c(=O)n(C)c(=O)n2C)n1CCCc1ccccc1 | 14.9 µM
41 | O=C(CNCCC1=CCCCC1)Nc1ccccc1N1CCCCC1 | 11.2 µM
42 | COC(=O)c1cccc(-n2nnnc2SCC(=O)Nc2nc3c(s2)CCCC3)c1 | 15.8 µM
43 | COc1ccc(-c2noc(C)c2-c2ccc3ccccc3n2)c(O)c1 | 8.91 µM
44 | COC(=O)c1ccsc1NC(=O)CN1CCN(c2ccc(F)cc2)CC1 | 18.5 µM
45 | CCOC(=O)C1=C(C)NC(SCC(=O)Nc2cc(C)on2)=C(C#N)C1c1cccs1 (stereo not given) | 11 µM
46 | Cc1cccc(N2CCN(C(=O)c3ccc(NS(=O)(=O)c4c(C)noc4C)cc3)CC2)c1C | 16.2 µM
47 | CCN(CC)S(=O)(=O)c1ccc2[nH]cc(C(=O)NCCC3=CCCCC3)c(=O)c2c1 | 5.15 µM
48 | CSc1nc2ccc(NS(=O)(=O)c3ccc(Cl)s3)cc2s1 | 0.72 µM
49 | Cc1[nH]n2c(=O)c3c(nc2c1-c1ccc(Cl)cc1)CCC3 | 4.09 µM
50 | O=S(=O)(Nc1nc2ccccc2nc1N1CCN(c2ccccn2)CC1)c1ccc(Cl)cc1 | 3.16 µM
51 | COc1ccc(-n2c(Cc3cccn3C)nnc2SCC(=O)Nc2ccc(C)c(Cl)c2)cc1 | 14.4 µM
52 | CSCSC1=C(C#N)C(c2ccc(Cl)cc2)C(C(C)=O)=C(C)N1 (stereo not given) | 9.12 µM
53 | CCC(C)(C)n1nnnc1C(c1cc2ccc(OC)cc2[nH]c1=O)N1CCc2ccccc2C1 (stereo not given) | 17.1 µM
54 | Cc1cccc(Nc2nc(-c3ccccn3)cs2)n1 | 0.68 µM
55 | COc1ccc(OC)c(S(=O)(=O)n2cnc3cc(C)c(C)cc32)c1 | 11.4 µM
